Only some compounds are listed: those with a hit (about 1.2% of all), similar ones and a draw of the others.
MsrA act: bovine methionine sulfoxide reductase A activation. purified bovine MsrA, absorbance read-out. activation, % at 10.6 µM. 360,000 tested, 0.3% active. AID 602163; in the data active means activation above about 7.5%;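 further: 0% = vehicle and 100% = reference activator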
procasp7 counter: activates human procaspase-7, counter-screen for procaspase-3 activators. 330,000 tested, 0.093% active. recombinant procaspase-7, Ac-DEVD-pNA absorbance 405 nm; D23A/D198A/D206A triple mutant, cannot self-cleave; scale: DMSO 0, 5 µM enzyme 100. activation, % at 8.5 µM. P55210. AID 463210;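 active means percent activation above the screen-wide mean plus 3 SD, cut at about 25% in these data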
Target sequence (P55210 whole entry D23A/D198A/D206A): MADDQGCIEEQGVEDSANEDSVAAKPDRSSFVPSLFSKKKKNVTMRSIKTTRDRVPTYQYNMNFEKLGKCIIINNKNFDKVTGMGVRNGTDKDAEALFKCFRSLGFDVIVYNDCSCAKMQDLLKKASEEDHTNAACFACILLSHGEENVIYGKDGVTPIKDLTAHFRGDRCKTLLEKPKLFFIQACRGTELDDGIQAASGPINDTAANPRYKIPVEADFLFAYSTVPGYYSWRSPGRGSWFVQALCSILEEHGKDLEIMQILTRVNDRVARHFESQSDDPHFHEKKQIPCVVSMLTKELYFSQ
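System: Procaspase-7 triple mutant (PC-7 D3A); measure: % activation from two-timepoint absorbance difference, scaled to controls; times: 1 h compound preincubation, 2 h substrate cleavage, 25 °C; also added: Ac-DEVD-pNA substrate, 400 µM as added; measured by: Epi-absorbance of released pNA at 405 nm, two timepoints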
proCasp3 act: activators of human procaspase-3; 330,000 tested, 0.11% active; recombinant procaspase-3 D3A, Ac-DEVD-pNA absorbance 405 nm; P42574; AID 463141; activation, % at 8.5 µM;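 active means activation above the mean of all tested compounds plus 3 SD, cut at about 21% in these data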;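 further: 0% = DMSO alone and 100% = DMSO wells spiked with extra 5 µM PC-3 D3A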
Target sequence (P42574 whole entry D9A/D28A/D175A): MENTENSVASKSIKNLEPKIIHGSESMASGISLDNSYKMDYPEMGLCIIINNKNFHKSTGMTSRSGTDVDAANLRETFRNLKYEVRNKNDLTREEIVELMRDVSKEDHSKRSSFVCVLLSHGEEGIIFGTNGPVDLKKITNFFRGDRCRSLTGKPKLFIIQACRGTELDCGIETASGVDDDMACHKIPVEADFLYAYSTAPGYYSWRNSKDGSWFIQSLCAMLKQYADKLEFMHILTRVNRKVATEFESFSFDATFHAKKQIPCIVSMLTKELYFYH
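Assay system: Procaspase-3 D3A mutant, all three cleavage aspartates alanine. Buffer or medium: Zinc-free HEPES saline buffer with Triton X-100. Times: 1 h compound preincubation, 2 h substrate hydrolysis at 25 °C. Measured by: 405 nm absorbance of p-nitroaniline, reads at 0 and 120 min. Read-out basis: percent activation relative to control range. Replicates: singlicate.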
MsrA inhibitor: bovine MsrA inhibition; purified bovine MsrA, absorbance read-out; inhibition, % at 15.5 µM; 360,000 tested, 0.75% active; in the data active means inhibition above about 4.5%;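 further: 0% = vehicle wells with enzyme and 100% = reference inhibitor wells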
procasp7 triplic: activates human procaspase-7, counter-screen for procaspase-3 activators. shares compounds with proCasp3 act. recombinant procaspase-7, Ac-DEVD-pNA absorbance; asp23/198/206-to-Ala mutant, cannot self-cleave. activation, % at 8.5 µM. 210 tested, under 10 active;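 active means mean activation above a set limit taken from an earlier procaspase-7 screen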;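 further: 0% = DMSO wells and 100% = DMSO plus 5 µM procaspase-7 enzyme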
proCasp3 confirm: procaspase-3 (human) activation, confirmed | shares compounds with proCasp3 act | recombinant PC-3 D3A, Ac-DEVD-pNA absorbance 405 nm; 100% is higher-enzyme control | activation, % at 8.5 µM | 210 tested, 10% active;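 active means mean activation above a set limit carried over from the earlier primary screen, cut at about 22% in these data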
An asterisk follows results filed as active; · = no result shown.

SMILES	MsrA act	procasp7 counter	proCasp3 act	MsrA inhibitor	procasp7 triplic	proCasp3 confirm
COc1ccc(C2CC(c3ccccc3C(F)(F)F)=NN2c2ccc(S(N)(=O)=O)cc2)cc1 (stereo not given)	0.3	23.8	34.8*	2.2	-20.4	-14.4
Cc1ccccc1S(=O)(=O)N1CCCc2nc(-c3ccc(F)cc3)ccc21	·	·	·	-0.1	·	·
Cc1cc2c3nonc3ccc2n1-c1ccccc1	1.3	20.0	25.1*	-0.7	-21.6	-13.2
Oc1ccc(N=Cc2ccc(-c3cccs3)s2)cc1	-9.0	23.5	35.2*	5.2*	-21.8	-12.4
CCCC(=O)OC[C@H]1CN(C2CCCC2)S(=O)(=O)c2c(Oc3ccc(F)cc3OC)cccc2O1	·	·	·	0.0	·	·
COc1ccc(C2=NC(=O)/C(=C\c3cc(OC)c(OC)c(OC)c3)O2)cc1	-2.8	23.3	26.0*	1.3	26.5*	32.6*
N=c1oc2ccccc2cc1-c1nc(-c2ccccc2)cs1	-2.4	20.6	43.3*	-0.2	-21.1	-14.8
C=CCNc1cccc2c1S(=O)(=O)N[C@@H](CC(C)C)CO2	·	·	·	-0.8	·	·
Cc1cc(OC(=O)c2ccc(Cl)cc2Cl)c([N+](=O)[O-])c(=O)[nH]1	0.1	0.9	89.4*	0.0	-7.7	0.4
CC(N=Cc1c(O)c2ccccc2oc1=O)C(=O)O (stereo not given)	-2.4	5.1	6.9	1.4	·	·
Cc1ccc(S(=O)(=O)CC(=O)Nc2cccc(C)n2)cc1	-1.9	5.2	23.2*	-0.2	2.5	4.7
COc1ccccc1CNC(=O)CS(=O)Cc1nc(-c2ccccc2C)oc1C (stereo not given)	-8.7	-3.5	73.3*	-1.1	-5.8	1.4
O=C(Nc1ccon1)c1ccc(N2CCCCC2)c([N+](=O)[O-])c1	-1.9	-1.3	-6.9	-0.4	·	·
OC12CCCCC1C(c1ccc3c(c1)OCO3)N(Cc1cccc(F)c1)CC2 (stereo not given)	-1.0	·	·	0.0	·	·
Cc1nc(SCC(=O)Nc2nc3ccccc3s2)c(C#N)c(C)c1C	-4.5	-3.3	29.0*	0.3	-14.1	-6.7
CCN(CC)c1ccc(/C=N/NC(=S)NCc2ccco2)cc1	-4.5	14.3	27.4*	1.8	1.5	30.9*
Cc1ccc(-c2nc3ccccc3n2C)o1	-1.0	-4.9	-8.6	-0.6	·	·
Cc1ccc(S(=O)(=O)c2cc3ccccc3nc2N)cc1	-4.6	2.3	23.6*	0.5	6.6	-1.1
CCCNC(=O)c1ccc2c(=O)c(O)c(-c3ccc(C)cc3)[nH]c2c1	-1.5	20.0	99.8*	1.4	21.2	28.5*
CC(C)OC(=O)CSc1ncnc2c1cnn2Cc1ccccc1	-0.9	1.4	129.1*	-0.5	2.2	1.1
Cc1ccc(C(=O)OCc2nnc(-c3ccccc3)o2)s1	-5.3	1.6	9.8	0.8	·	·
N#Cc1cc(S(=O)(=O)c2ccc(Cl)cc2)c(N)[nH]c1=O	-1.1	21.0	23.1*	0.2	-20.2	-14.8
Cc1cc(C)c(C#N)c(SCC(=O)Nc2nnc(-c3ccccc3)s2)n1	-3.7	22.5	26.7*	0.6	1.9	1.2
COc1cccc(OCCN2CCN(c3ncnc4c3cnn4-c3ccccc3)CC2)c1	-6.5	3.4	26.8*	-0.9	2.6	2.5
Cc1cc(=O)oc2c(C(=O)/C=C/c3ccccc3)c(O)ccc12	-3.9	4.3	-5.9	-1.0	·	·
SMILES	MsrA act	procasp7 counter	proCasp3 act	MsrA inhibitor	procasp7 triplic	proCasp3 confirm
CCCc1cc(=O)oc2cc(OC(=O)CN3C(=O)NC4(CCCC4)C3=O)ccc12	-4.4	14.6	25.6*	2.4	-21.7	-13.1
COC(=O)N1C[C@H](OC)[C@H]2C[C@@H]1c1ccccc1O2	·	·	·	0.2	·	·
Cc1cc(Nc2ccc(OC(F)F)cc2)cc(=O)n1-c1ccc(OC(F)F)cc1	·	·	·	0.2	·	·
Cc1ccc(/C=C2\SC(N)=NC2=O)s1	-3.8	-1.2	-8.1	2.4	·	·
Cc1ccc(C)c(C(=O)COc2ncnc3ccccc23)c1	-3.8	-0.3	47.9*	0.8	1.4	5.8
COC(=O)C1=C(NC(=O)c2cccc(OC)c2)CCS1	-2.0	24.8	28.6*	·	2.1	7.6
CCCCCOc1ccc(NC2=CC(=O)CCC2)cc1	-2.5	21.2	23.8*	2.5	0.2	4.5
COCCNC(=O)/C(C#N)=C/c1ccc(C(=O)O)cc1	0.4	-1.8	-1.3	-0.7	·	·
Cc1sc2ncnc(SCC(=O)Nc3ccc(S(=O)(=O)N4CCOCC4)cc3)c2c1C	-1.9	3.7	22.6*	-0.6	-0.2	2.1
COC(=O)C1=C(C)N(Cc2ccccc2C(F)(F)F)C(=NCc2cccc(C(F)(F)F)c2)NC1c1ccc(F)cc1 (stereo not given)	·	·	·	-2.5	·	·
CCOC(=O)c1cnc(Nc2nc3ccccc3o2)nc1C	-0.7	-4.1	13.3	1.1	·	·
Cc1cc2c(nc1C)CCCN2S(=O)(=O)c1ccc(C(F)(F)F)cc1	·	·	·	0.0	·	·
CC(C)NC[C@@H](O)c1ccc(O)c(O)c1	-6.0	-18.4	-11.8	-0.9	·	·
COC(=O)C1=C(C)N(Cc2cccc(C(F)(F)F)c2)C(=NCc2ccccc2C(F)(F)F)NC1c1ccc(Cl)cc1 (stereo not given)	·	·	·	0.2	·	·
S=c1[nH]c2ccccc2n2c(=S)[nH]nc12	5.6	-17.4	-11.2	3.7	·	·
Cc1sc(NC(=O)CCCC(=O)O)c(C#N)c1C	-5.0	-7.7	21.8*	-0.4	-7.0	-0.9
NS(=O)(=O)c1ccc(NC(=O)COC(=O)CNC(=O)C23CC4CC(CC(C4)C2)C3)cc1	-1.8	-7.2	12.5	3.0	·	·
COC(=O)C1=C(C)N(Cc2ccc(C(F)(F)F)cc2)C(=NCc2ccccc2C(F)(F)F)NC1c1ccc(C(F)(F)F)cc1 (stereo not given)	·	·	·	-1.5	·	·
O=c1c(O)c(-c2cccs2)oc2ccccc12	-0.7	14.8	26.6*	2.0	1.1	4.8
CC1CCN(CCCNC(=O)COc2cc(=O)n(C)c3ccccc23)CC1	-7.5	3.8	38.1*	-0.1	1.3	4.8
COc1ccccc1C(=O)N1CCN(C(=O)[C@@H](Cc2ccccc2)NC(=O)[C@H]2O[C@@H](n3ccc(=O)[nH]c3=O)[C@H](O)[C@@H]2O)CC1	·	·	·	0.9	·	·
Cc1cccc(N2CCN(C(=O)c3c(C)nn(Cc4ccccc4Cl)c3C)CC2)c1C	-3.0	6.6	54.8*	-0.2	0.0	3.2
O=C(N/N=C/c1ccc(-c2ccccc2Cl)o1)c1ccccc1	-5.3	-23.6	24.8*	3.4	-6.5	-4.9
COc1ccccc1NC(=O)C(=O)c1cn(CC(=O)N2CCOCC2)c2ccccc12	-3.4	2.0	21.8*	2.2	2.5	3.4
CCN(CC)c1ccc(C=NNc2ccc([N+](=O)[O-])cn2)cc1	-3.1	·	·	0.3	·	·

Source: PubChem BioAssay
